Screening data from PubChem.
CCR6 antag: CCR6 (human) receptor antagonism; P51684; CHO-K1 CCR6 PathHunter beta-arrestin, luminescence, CCL20-stimulated; AID 493098; actives 0.49% (n = 340,000); inhibition, % at 20 µM;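 active means compounds whose inhibition of the agonist-driven luminescence signal at 20 µM reaches about 50%, limit read from the data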;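 further: cells stimulated with CCL20 at 14 nM final; plate controls were DMSO with CCL20 for no effect and DMSO without agonist for full effect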
Target sequence (P51684 whole entry, looked up): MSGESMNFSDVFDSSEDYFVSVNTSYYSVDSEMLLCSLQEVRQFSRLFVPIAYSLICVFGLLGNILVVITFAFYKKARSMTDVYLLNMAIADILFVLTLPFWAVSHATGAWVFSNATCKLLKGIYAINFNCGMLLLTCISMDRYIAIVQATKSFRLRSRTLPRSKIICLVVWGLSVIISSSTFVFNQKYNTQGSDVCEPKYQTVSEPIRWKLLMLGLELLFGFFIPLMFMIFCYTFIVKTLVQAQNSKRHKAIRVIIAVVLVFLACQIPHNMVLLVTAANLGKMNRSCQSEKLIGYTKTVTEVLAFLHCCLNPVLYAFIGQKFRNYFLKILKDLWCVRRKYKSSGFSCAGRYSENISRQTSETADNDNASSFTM
EBI2 block: antagonists of human EBI2 receptor. actives 0.81% (n = 360,000). P32249. AID 651636. EBI2 beta-arrestin recruitment, luminescence, 7a,25-OHC stimulated. inhibition, % at 5 µM; in the data active means inhibition above about 38%;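 further: enzyme fragment complementation signal reports receptor beta-arrestin coupling in cells; 0% = agonist plus DMSO wells and 100% = wells without agonist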
B2AR ag: activates human beta-2 adrenergic receptor causing internalization. P07550. Am2.2-beta2AR cells, FAP receptor internalization, flow cytometry. response, % (concentration not given with the values). actives 0.43% (n = 340,000). AID 504454;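 active means response above a set limit, near 3 SD of response in nonfluorescent compounds, cut at about 42% in these data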
APJ antagonist: blocks the human apelin receptor APJ; AID 2521; actives 0.32% (n = 330,000); CHO-K1 APJ beta-arrestin complementation, luminescence; P35414; inhibition, % at 20 µM;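 active means inhibition above about 40% at 20 µM, limit read from the data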;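 further: cells challenged with 10 nM apelin-13 agonist together with compound; plate controls were apelin-13 plus DMSO wells for no effect and DMSO wells lacking apelin-13 for full effect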
CXCR6 inh: blocks human CXCR6 beta-arrestin recruitment; O00574; CHO-K1 PathHunter CXCR6 beta-arrestin, luminescence; inhibition, % at 20 µM; actives 0.36% (n = 360,000); AID 602244; in the data active means inhibition above about 34%, passing the limit was not always enough;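 further: antagonist mode with CXCL16 agonist at 10 nM final; 0% = 10 nM CXCL16 with DMSO and 100% = unstimulated wells without agonist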
APJ agonist: APJ receptor agonism. CHO-K1 APJ PathHunter beta-arrestin, luminescence; 0% DMSO wells, 100% apelin. activation, % at 20 µM. actives 0.11% (n = 330,000);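 active means activation more than six SD over the plate average, tested at 20 µM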;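 further: 0% = DMSO alone and 100% = apelin-13 at 10 nM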
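Test system: CHO-K1 APJ beta-arrestin complementation cell line. Amount: cell density 1000 per well. Controls: DMSO negative, 10 nM Apelin-13 positive. Signal: luminescent beta-gal fragment complementation, chemiluminescent substrate. Read-out basis: agonist-driven arrestin binding to APJ. Timing: compound stimulation 90 min at 25 °C, detection 60 min.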
* marks the source's active call; other numbers are inactive results; i = inactive; · = not tested or not shown; ! = a repeat was not active. Hits are enriched below; roughly 1.8% of the tested compounds scored in any of these assays.

SMILES	CCR6 antag	EBI2 block	B2AR ag	APJ antagonist	CXCR6 inh	APJ agonist
CCC/C=N/Nc1nc2ccccc2s1	-3	-15	-6	-5	3	-3
COC(=O)[C@@]12C[C@@H](CC(=O)NCCC(C)C)C(=O)N(CCc3ccc(OC)c(OC)c3)C1=CCC(C)(C)C2	·	-3	·	·	·	·
O=C(CSc1nc(-c2ccc(F)cc2)nc2c1Cc1ccccc1O2)Nc1cccc(C(=O)O)c1	52*	-3	-3	·	3	·
O=C1/C(=C/c2ccc(N3CCOCC3)o2)SC(=Nc2ccccc2)N1CCc1c[nH]c2ccccc12	15	83*	i	-8	5	4
C=CCn1c(N)c(C(=O)OC(C)CC)c2nc3ccccc3nc21 (centres undefined)	19	8	2	·	12	·
COc1ccc(/C=N/Nc2ncnc3c2[nH]c2ccccc23)c(OC)c1OC	-1	-6	0	-6	-8	0
Cc1cccc(NC(=O)COC(=O)c2ccc3c(c2)OCO3)c1C	3	-3	1	8	7	0
Cc1cccc(/C=N/n2c(-c3cc(-c4ccccc4)n[nH]3)n[nH]c2=S)c1	4	0	-1	-26	-2	-2
COc1cc([N+](=O)[O-])cc(/C=N/NC(=O)C(C)Nc2ccccc2C)c1O (centres undefined)	42	69*	5	13	25	-3
C=Cc1ccc(Cn2c(C)c(C(=O)NCc3ccc(Cl)c(Cl)c3)sc2=O)cc1	·	19	·	·	-8	·
Cc1ccccc1CN1N=C(/C=C/c2ccccc2)CCC1=O	15	6	48*	-6	-6	-1
CC(C)c1ccc(O)c(NC(=S)NC(=O)c2ccc3c(c2)OCO3)c1	·	8	2	13	45*	-10
C(=N\Nc1nc(-c2ccccc2)cs1)/c1ccco1	-18	-14	1	-54	-16	10*
Cc1c(Cl)cccc1NC(=O)Nc1cc(C(C)(C)C)on1	-14	10	0	-82	-14	5
CCc1nc2c(OCc3cccc(Cl)c3)cccn2c1N(C)C(C)=O	·	3	·	·	0	·
COc1ccc(OCC(=O)N/N=C(\C)c2ccc(-n3ccnc3)cc2)cc1	-18	-7	-2	-8	-3	-1
CCCCC(=O)Nc1ccc2c3c(cccc13)CC2	3	-2	46*	0	4	-2
Cc1cc(C)c2c(CCl)cc(=O)oc2c1	-4	-8	44*	-15	-12	2
O=C(CCN1C(=O)C2C3CCC(C3)C2C1=O)OCC(=O)c1cccc([N+](=O)[O-])c1 (centres undefined)	41	9	-9	39	34	-5
CC(Oc1ccccc1F)C(=O)Nc1ccc2ccccc2c1 (centres undefined)	7	29	0	14	11	-4
COc1cccc(N2CCN(C(=O)c3cc4ccc(OC)cc4[nH]3)CC2)c1	11	16	-2	-20	-4	-1
CCCCCC(=O)N1C[C@@H](n2cc(-c3ccc(F)cc3)nn2)[C@H](O)C[C@@H]1c1ccc(OC)cc1	·	25	·	·	5	·
CCSc1nnc(NS(=O)(=O)c2ccc(OC)cc2)s1	2	-3	2	-20	-5	-2
CCOC(=O)C1=C[C@@H](C(C)C)N(S(=O)(=O)c2ccc(C)cc2)[C@H]1c1ccc(C(F)(F)F)cc1	·	8	·	·	4	·
CCCn1c(=O)c(C(=O)Nc2ccccc2N)c(O)c2ccccc21	·	-19	·	·	-2	·
Cc1c(Cc2ccccc2)c(=O)oc2c(C)c(OCC(=O)NCc3ccccn3)ccc12	16	6	45*	20	3	-2
CN(C)C(=O)c1c(C(F)(F)F)nn(C)c1Cl	3	-1	3	5	-2	1
Cc1ccc(NC(=O)CCC(=O)NNC(=S)Nc2ccc(F)cc2)c(C)c1	3	-1	-3	12	2	0
COc1cccc(/C=N/Nc2ncnc3c2[nH]c2ccc(C)cc23)c1OC	7	17	52*	14	-6	7
CC(=O)OC[C@]12CC[C@H]3[C@@](C)(CC[C@H]4C(C)(C)CCC[C@]34C)[C@@H]1CC(C1=CC(=O)OC1O)O2 (some centres undefined)	·	87*	·	·	39	·
